Assay results from different studies.
Lines come from different studies, so protocols differ.
CDK2 with cyclin A2: Cyclin-dependent kinase 2, with cyclin A2 (CDK2, Homo sapiens, UniProt P24941)
ST14: Suppressor of tumorigenicity 14 protein (ST14, Homo sapiens, UniProt Q9Y5Y6)
MAPK10: Mitogen-activated protein kinase 10 (MAPK10, Homo sapiens, UniProt P53779)

| SMILES | target | test | setting | measurement | result |
| --- | --- | --- | --- | --- | --- |
| CC(=O)Nc1c(N)nc(SCC(=O)N/N=C/c2ccc([N+](=O)[O-])cc2)[nH]c1=O | CDK2 with cyclin A2 | enzyme activity, inhibitor | 20 nM | inhibition | 21.3% |
| COc1ccc2[nH]c3c(c2c1)[C@H]1C[C@@H]([C@H]3C)N(Cc2ccccc2)C[C@]1(C)O | Delta-type opioid receptor (Oprd1, Rattus norvegicus, UniProt P33533) | ligand displacement, radioligand | 1 µM | inhibition | 13% |
| COc1cc(-c2cncc3c2CN(C)Cc2cc(N4CCNCC4)ccc2-3)cc(OC)c1OC | Tyrosine-protein kinase Fyn (FYN, Homo sapiens, UniProt P06241) | enzyme activity, inhibitor | 1 µM | remaining activity | 94% |
| CNc1ncc2c(/C=C/C(=O)N3CCC(OC)CC3)nn(Cc3cccc(C(F)(F)F)c3)c2n1 | Mitogen-activated protein kinase kinase kinase 14 (MAP3K14, Homo sapiens, UniProt Q99558) | enzyme activity, inhibitor, radiometric | 1 µM | remaining activity | 105% |
| N=C(N)NCCC[C@H](NC(=O)[C@@H](NC(=O)[C@H](Cc1cscn1)NC(=O)CCc1ccccc1)c1ccccc1)C(=O)c1nc2ccccc2s1 | ST14 | enzyme activity, inhibitor | 0.1 µM | remaining activity | 33% |
| C=CC(=O)N1CCC(COCC(=O)N2CCN(c3nc(-c4cnc(N)nc4C(F)F)nc(N4CCOC[C@@H]4C)n3)CC2)CC1 | ALK tyrosine kinase receptor (ALK, Homo sapiens, UniProt Q9UM73) | binding, competition with immobilised ligand | 1 µM | remaining binding | 72% |
| CC(=O)Nc1c(N)nc(SCC(=O)NN)[nH]c1=O | CDK2 with cyclin A2 | enzyme activity, inhibitor | 0.1 µM | inhibition | 41.2% |
| CC1([C@H](NC(=O)[C@H](Cc2cscn2)NC(=O)CCc2ccccc2)C(=O)N[C@@H](CCCNC(=N)N)C(=O)c2nc3ccccc3s2)CC1 | ST14 | enzyme activity, inhibitor | 0.1 µM | remaining activity | 69% |
| Cc1cc(NC(=O)c2cccc(NC(=O)/C=C/CN(C)C)c2)ccc1Nc1nccc(-c2cccnc2)n1 | MAPK10 | binding, competition with immobilised ligand | 1 µM | remaining binding | 0% |
| CC(C)C[C@@H](C(=O)N[C@@H](CCCNC(=N)N)C(=O)c1nc2ccccc2s1)N(C)C(=O)[C@H](Cc1cscn1)NC(=O)CCc1ccccc1 | ST14 | enzyme activity, inhibitor | 0.1 µM | remaining activity | 50% |
| CNC(=O)c1cc(Oc2ccc(NC(=O)Nc3ccc(Cl)c(C(F)(F)F)c3)cc2)ccn1 | CDK2 with cyclin A2 | enzyme activity, inhibitor | 0.5 µM | inhibition | 74% |
| N=C(N)NCCC[C@H](NC(=O)[C@H](Cc1ccc(-c2ccccc2)cc1)NC(=O)[C@H](Cc1cscn1)NC(=O)CCc1ccccc1)C(=O)c1nc2ccccc2s1 | ST14 | enzyme activity, inhibitor | 0.1 µM | remaining activity | 30% |
| Cc1cc([C@@H](C)Nc2ccccc2C(=O)O)c2nc(N3CCC(F)(F)CC3)c(C#N)c(=O)n2c1 | MAPK10 | binding, competition with immobilised ligand | 10 µM | remaining binding | 100% |
